Key:
[1] = Inhibition of Sprague-Dawley rat brain GGTI by continuous fluorescence assay
In short: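 GGT-I source: rat brain cytosol (male Sprague–Dawley, 100 000g supernatant). Buffer: 50 mM Tris-HCl pH 7.5, 5 mM MgCl2, 10 μM ZnCl2, 5 mM DTT, 0.01% dodecyl maltoside, 5.4 mg/mL protein, 4 μM dansyl-GCVLL, 10 μM GGPP. Incubated at 25 °C; fluorescence followed for 10 min at ex 340/em 505 nm. IC50 taken from sigmoid fit of rate against inhibitor concentration.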

[2] = Inhibition of Sprague-Dawley rat brain FTase by continuous fluorescence assay
In short: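 Enzyme source: cytosolic fraction (100 000g supernatant) of brains from male Sprague–Dawley rats aged 9–10 weeks, kept at -80 °C. Reaction: 50 mM Tris-HCl pH 7.5, 5 mM MgCl2, 10 μM ZnCl2, 5 mM DTT, 0.01% n-dodecyl-β-D-maltoside, 5.4 mg/mL cytosolic protein, 1.3 μM dansyl-CVIM, 25 μM FPP. Run at 25 °C, fluorescence (ex 340/em 505 nm) recorded 10 min. IC50 obtained by fitting ΔF/Δt versus inhibitor concentration.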

DLD-1 = experiment: Growth inhibition of human DLD1 cells by MTT assay after 72 hrs; type: functional, cell-based; conditions: DLD-1, 72 h
In short: (§1)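 Cells (H-Ras-transformed NIH3T3 fibroblasts; K-Ras-transformed DLD-1 colon adenocarcinoma; L-1210 leukaemia) grown in RPMI + 10% fetal calf serum. Seeded and allowed to grow 24 h, then exposed to a range of inhibitor concentrations for 72 h, 1% DMSO final. Growth read by colorimetric MTT assay; EC50 derived.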

L1210 = experiment: Growth inhibition of mouse L1210 cells by MTT assay after 72 hrs; type: functional, cell-based; conditions: L1210, 72 h; in short: as §1
NIH3T3 = experiment: Growth inhibition of H-Ras transformed […] cells by MTT assay after 72 hrs; type: functional, cell-based; conditions: Mus musculus, NIH3T3, 72 h; in short: as §1

Row | IC50 [1] [nM] | IC50 [2] [nM] | EC50 (DLD-1) [nM] | EC50 (L1210) [nM] | SMILES | EC50 (NIH3T3) [nM]
1 | > 2000 | 10 | – | – | CSCC[C@@H](C(=O)O)N(C(=O)c1ccccc1)C1CCN(Cc2cncn2Cc2ccc(C#N)cc2)CC1 | –
2 | > 2000 | 32.7 | – | – | CCC(C)[C@@H](C(=O)OC)N(C(=O)c1ccccc1)C1CCN(Cc2cncn2Cc2ccc(C#N)cc2)CC1 (stereo partly specified) | –
3 | 12.4 | 56.2 | – | – | CC(C)C[C@H](NC(=O)c1ccc(NC(=O)[C@@H](N)CS)cc1-c1ccccc1)C(=O)O | –
4 | – | 43.9 | – | – | COC(=O)[C@H](CCSC)N(C(=O)c1ccccc1)C1CCN(Cc2cncn2Cc2ccc(C(F)(F)F)cc2)CC1 | –
5 | – | 600 | – | – | COC(=O)[C@H](CCSC)N(C(=O)c1ccccc1)C1CCN(Cc2cncn2Cc2ccc(C)cc2)CC1 | –
6 | > 100 | 22.8 | 18100 | > 10000 | COC(=O)[C@H](CCSC)N(C(=O)c1ccccc1)C1CCN(C(=O)C(N)CS)CC1 (stereo partly specified) | –
7 | – | 397 | – | – | COC(=O)[C@H](CCSC)N(C(=O)c1ccccc1)C1CCN(Cc2cncn2Cc2ccccc2)CC1 | –
8 | – | 575 | – | – | COC(=O)[C@H](CCSC)N(C(=O)c1ccccc1)C1CCN(Cc2cncn2Cc2ccc(OC)cc2)CC1 | –
9 | > 2000 | 2.35 | 12900 | > 5000 | COC(=O)[C@H](CCSC)N(Cc1ccccc1)C1CCN(Cc2cncn2Cc2ccc(C#N)cc2)CC1 | –
10 | > 2000 | 22 | – | – | COC(=O)[C@H](Cc1ccccc1)N(C(=O)c1ccccc1)C1CCN(Cc2cncn2Cc2ccc(C#N)cc2)CC1 | –
11 | > 2000 | 54.1 | – | – | N#Cc1ccc(Cn2cncc2CN2CCC(N(C(=O)c3ccccc3)[C@@H](Cc3ccccc3)C(=O)O)CC2)cc1 | –
12 | > 2000 | 4.6 | 9200 | 20 | COC(=O)[C@H](CCSC)N(C(=O)c1ccccc1)C1CCN(Cc2cncn2Cc2ccc(C#N)cc2)CC1 | 1330
13 | > 100 | 72 | – | – | CSCC[C@H](NC(=O)c1ccc(NC(=O)[C@@H](N)CS)cc1)C(=O)O | –
14 | > 5000 | 34 | – | – | CSCC[C@H](NC(=O)[C@H](Cc1ccccc1)NC[C@@H](NC[C@@H](N)CS)C(C)C)C(=O)O | –
